High-throughput results (PubChem)
Diaph inh CS: diaphorase inhibitors and chemical oxidizers, primary screen, counter-screen for diaphorase-coupled primary assays, biochemical, uHTS, resorufin fluorescence; inhibition, % at 20 µM; 0.69% of 190,000 active; diaphorase resazurin-to-resorufin fluorescence, NADH, 16 min; bacterial (C. kluyveri) enzyme, not human;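 active = primary screen inhibition at 20 µM above a set limit, cut at about 50% in these data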;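 also: plate controls were DMSO with full reaction for no effect and wells lacking NADH for full effect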
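Test system: Clostridium kluyveri diaphorase enzyme / Quantity: diaphorase at 0.14 U/mL in enzyme working solution / Incubation: 16-min room-temperature incubation before reading / Benchmarks: NADH-free wells as positive control, DMSO-only neutral wells / Signal: resorufin fluorescence 544/590 nm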
Diaph act CS: compounds boosting diaphorase resazurin reduction – biochemical, uHTS, resorufin fluorescence, counter-screen for diaphorase-coupled primary assays, primary screen | activation factor at 20 µM | AID 1229, 2008 | 0.005% of 190,000 active | Diaphorase/resazurin coupled assay, 16 min; stronger effect = higher value; 1 = vehicle wells, 0 = NADH-free wells;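 active = diaphorase activity raised at least twofold by the compound at 20 µM; inactive = activation factor below 2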
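Test system: Clostridium kluyveri diaphorase, purified enzyme; input: enzyme 0.07 U/mL final; buffer or medium: 50 mM HEPES pH 7.4 with 4.542 mM MgCl2, 0.005% Tween 20; also added: 0.114 mM NADH and 0.1 mM resazurin, final amounts; schedule: 16 min enzyme reaction, ambient temperature; technique: fluorescence of resorufin, 544 nm excitation, 590 nm emission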
PfGluPho inh: PfG6PD enzyme inhibitors, primary screen, biochemical, fluorescence intensity, uHTS | PfGluPho enzyme, NADPH resazurin-diaphorase fluorescence | inhibition, % at 20 µM | 0.78% of 350,000 active | AID 504690, 2011;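 active = inhibition reaching at least a set limit at 20 µM in the primary screen, cut at about 59% in these data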;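 also: 0% = DMSO wells with substrate and 100% = DMSO wells lacking glucose-6-phosphate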
HKDC1 inh: HKDC1 hexokinase inhibitors, primary screen, biochemical, fluorescence, uHTS. Q2TB90. recombinant HKDC1, G6PDH/diaphorase resazurin coupled fluorescence. inhibition, % at 20 µM. 0.16% of 340,000 active;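 active = inhibition above about 35% when tested at 20 µM, limit read from the data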;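 also: plate controls were DMSO wells with enzyme for no effect and DMSO wells lacking enzyme for full effect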
Target sequence (Q2TB90 whole entry, looked up): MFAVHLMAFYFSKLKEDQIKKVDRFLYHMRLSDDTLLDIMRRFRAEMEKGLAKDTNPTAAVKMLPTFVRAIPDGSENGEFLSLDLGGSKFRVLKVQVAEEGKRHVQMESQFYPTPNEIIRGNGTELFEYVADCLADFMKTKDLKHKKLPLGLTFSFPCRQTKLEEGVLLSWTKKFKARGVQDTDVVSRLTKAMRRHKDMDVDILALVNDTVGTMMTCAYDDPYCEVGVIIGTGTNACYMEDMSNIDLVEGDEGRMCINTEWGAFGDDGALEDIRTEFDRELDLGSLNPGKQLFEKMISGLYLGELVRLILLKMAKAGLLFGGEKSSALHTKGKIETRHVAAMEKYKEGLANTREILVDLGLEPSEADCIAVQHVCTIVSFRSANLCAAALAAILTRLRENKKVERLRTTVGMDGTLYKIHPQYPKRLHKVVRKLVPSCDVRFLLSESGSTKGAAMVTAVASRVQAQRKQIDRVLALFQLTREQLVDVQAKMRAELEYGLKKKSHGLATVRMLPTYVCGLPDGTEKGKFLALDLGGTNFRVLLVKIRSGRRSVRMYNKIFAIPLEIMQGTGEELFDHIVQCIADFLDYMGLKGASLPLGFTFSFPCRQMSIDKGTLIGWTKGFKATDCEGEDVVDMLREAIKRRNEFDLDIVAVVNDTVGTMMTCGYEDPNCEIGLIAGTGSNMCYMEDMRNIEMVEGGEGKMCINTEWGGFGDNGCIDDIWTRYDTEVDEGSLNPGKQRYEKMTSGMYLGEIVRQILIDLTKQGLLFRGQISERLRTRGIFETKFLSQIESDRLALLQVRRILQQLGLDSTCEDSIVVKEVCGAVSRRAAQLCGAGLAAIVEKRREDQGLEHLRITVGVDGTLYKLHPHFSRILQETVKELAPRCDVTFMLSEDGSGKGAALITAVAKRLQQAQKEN
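Test system: recombinant HKDC1 (HK5) hexokinase enzyme, produced in-house; Amount: enzyme 5 µg/mL final; Buffer or medium: Tris pH 8.0 buffer with MgCl2, Tween-20, BSA, BME; Reagent: glucose and ATP substrates; Doses: 20 µM test compound, 1% DMSO; Incubation: 90 min reaction incubation at room temperature, dark; Detection: resorufin fluorescence at 613 nm.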
G6PDH counter: L. mesenteroides G6PDH inhibitors, counter-screen for G6PDH-coupled screening assays, biochemical, Leuconostoc mesenteroides enzyme; AID 1020, 2008; inhibition, % at 5 µM; Purified L. mesenteroides G6PDH, diaphorase/resazurin coupled fluorescence, 45 min; 0.12% of 200,000 active; glucose-6-phosphate dehydrogenase [Leuconostoc mesenteroides]; in the data active = inhibition above about 50%
PfGluPho conf: PfG6PD inhibitors, hit retest, confirmation, biochemical, fluorescence intensity, single concentration | shares compounds with PfGluPho inh | recombinant PfGluPho, NADPH-diaphorase-resazurin fluorescence | inhibition, % at 20 µM | 34% of 2,400 active | AID 504753, 2011;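 active = inhibition of at least 50% at 20 µM in any single replicate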;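 also: 0% = DMSO with substrate and 100% = DMSO lacking glucose-6-phosphate substrate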
Diaph ctr 10uM: diaphorase inhibitors and chemical oxidizers, confirmation, counter-screen for P. falciparum G6PD inhibitor project, biochemical, fluorescence intensity, 10 µM NADPH; shares compounds with PfGluPho inh; AID 504862, 2011; inhibition, % at 20 µM; 39% of 820 active; diaphorase-coupled resazurin reduction, NADPH 10 uM;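 active = average inhibition reaching 50% or more with the compound at 20 µM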;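 also: resorufin red fluorescence formed as diaphorase reduces resazurin using NADPH; 0% = DMSO with enzyme and 100% = DMSO without enzyme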
Diaph ctr 30uM: diaphorase inhibitors and chemical oxidizers, confirmation, counter-screen for P. falciparum G6PD inhibitor project, biochemical, fluorescence intensity, 30 µM NADPH; shares compounds with PfGluPho inh; Diaphorase/resazurin coupled assay, resorufin fluorescence; inhibition, % at 20 µM; 29% of 820 active; AID 504863, 2011;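 active = inhibition averaging 50% or more, tested at 20 µM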;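 also: 0% = DMSO with enzyme and 100% = DMSO wells lacking diaphorase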
* marks the source's active call; other numbers are inactive results; / = no result given. In the library only some 1.2% were active in any assay of this set; here they are far more common.

SMILES | Diaph inh CS | Diaph act CS | PfGluPho inh | HKDC1 inh | G6PDH counter | PfGluPho conf | others
O=S(=O)(c1ccc2ccccc2c1)N1CCOCC1 | / | / | 14 | -1 | / | /
Fc1cccc(Nc2ncnc3c2cnn3-c2ccccc2)c1 | / | / | 70* | 1 | / | 13
Cc1ccc2[nH]c(=O)c(CN(Cc3cccs3)S(=O)(=O)c3ccc4c(c3)OCCO4)cc2c1 | 16 | 0.8 | 5 | -13 | 10 | /
COc1ccc(NC(=O)c2ccc3[nH]c(C)c(C)c3c2)cc1 | / | / | 68* | -1 | / | 28
COc1ccc(NC(=S)Nc2ccc3nsnc3c2)cc1 | 59* | 0.4 | 89* | 2 | 57* | -12
CCOc1ccccc1OCc1nn2c(COc3ccccc3)nnc2s1 | 17 | 0.8 | 69* | -16 | -30 | 27
O=C(Nc1cccc(F)c1)c1ccc(-c2ccccc2C(F)(F)F)o1 | 18 | 0.8 | / | / | 13 | /
N#Cc1c(-c2ccco2)c2c([nH]c1=S)CCCC2 | 20 | 0.8 | 71* | 4 | -31 | 34
CCN1CCN(C(=S)c2ccc(O)cc2)CC1 | -8 | 1.1 | 70* | -12 | -3 | 53* | Diaph ctr 10uM=-12;Diaph ctr 30uM=-4
Cc1cc(/C=C2/C(=N)N3C(=NC2=O)SN=C3S(C)(=O)=O)c(C)n1-c1ccccc1F | 13 | 0.9 | -48 | 28 | 6 | /
NC(=O)COc1c(-c2ccc(Br)o2)oc2ccccc2c1=O | / | / | 18 | 0 | / | /
ONC(=Nc1ccccc1Cl)c1ccccc1Cl | / | / | 68* | 1 | / | 41
Cc1ccc(N/C=C(\C#N)S(=O)(=O)c2ccccc2)cc1 | 7 | 0.9 | 6 | 0 | 2 | /
CCCC(=O)Nc1ccc(-c2nc3ncccc3o2)cc1 | / | / | 12 | -1 | / | /
COC(=O)C1CCN(C(=O)Cn2nnc(-c3cccc(F)c3)n2)CC1 | / | / | 3 | -4 | / | /
O=[N+]([O-])c1ccc(O)c(/C=N/n2cnc3ccccc32)c1 | 8 | 0.9 | 4 | -4 | -12 | /
CN(C)c1ccc(/C=N/NC(=O)c2ccccc2Cl)cc1 | 14 | 0.9 | 8 | 13 | -2 | /
COc1ccc(-n2cnc3scc(-c4ccccc4)c3c2=O)cc1 | 16 | 0.8 | 5 | -5 | 5 | /
CCOC(=O)C[C@H]1c2ccccc2S(=O)(=O)N1C1CC1 | / | / | 18 | -5 | / | /
C=CCN=c1scc(-c2ccco2)n1/N=C/c1ccc(O)c(O)c1O | / | / | 73* | 22 | / | 48* | Diaph ctr 10uM=-2;Diaph ctr 30uM=15
CCOC(=O)c1c(-c2cccc3ccccc23)csc1NC(=O)C1C2CCC(O2)C1C(=O)O (stereo unspecified) | 21 | 0.8 | -21 | -3 | 4 | /
COc1cc(C(=O)Nc2scc(-c3ccccc3)c2C(=O)O)cc(OC)c1OC | / | / | 69* | 4 | / | 31
COc1ccccc1/C=N/NC(=O)c1c(-c2ccccc2)noc1C | / | / | 87* | 7 | / | 66* | Diaph ctr 10uM=84*;Diaph ctr 30uM=64*
O=[N+]([O-])c1cccc(C(=Nc2ccccc2Cl)NO)c1 | 10 | 0.9 | 20 | -2 | -12 | /
Cc1ccc2nc(Cl)c(/C=N/Nc3ccc(C(=O)O)cc3)cc2c1 | / | / | 60* | 10 | / | 32
